Reference: ChEMBL document CHEMBL1255483, “Intra- and extracellular activities of dicloxacillin against Staphylococcus aureus in vivo and in vitro” (Antimicrob Agents Chemother, 2010)
Calls of active or inactive are those of the source. The rule behind the calls is not given here.

Columns and labels:
[1] = species on record: Mus musculus; test: Protein binding in NMRI mouse infected with Staphylococcus aureus E19977 at 90 mg/l by ultrafiltration; type: ADME, organism-based; conditions: in vivo
Summary of the method: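 Plasma binding was measured by ultrafiltration. EDTA blood from healthy mice, or from NMRI mice infected intraperitoneally for 6 h with E19977, was spiked with DCX at 10–400 mg/liter, with PBS controls. Samples were held 1 h at 37°C, then centrifuged through 30-kDa filters at 3,000 × g for 8 min at 37°C. Total and filtrate drug were measured by S. lutea bioassay.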

[2] = Ratio of fCmax in NMRI mouse at 200 mg/kg administered every 4 hrs to MIC for Staphylococcus aureus E19977; type: functional
Summary of the method: (§1)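 Free Cmax/MIC was modelled, not measured. Single-dose subcutaneous plasma curves from NMRI mice were projected to the multiple-dose regimens. Free fraction came from a square-root fit of unbound fraction versus total concentration. Binding was measured by ultrafiltration of mouse plasma spiked with 10–400 mg/liter and held 1 h at 37°C. MIC was for strain E19977.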

[3] = fT>MIC in Staphylococcus aureus E19977 infected NMRI mouse at 30 mg/kg administered every 2 hrs; type: functional
Summary of the method: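 Calculated percentage of 24 h at steady state that free plasma DCX exceeds the strain MIC (microdilution, pH 7.4). Concentrations were simulated from single subcutaneous dose plasma curves in NMRI mice (S. lutea bioassay), adjusted with a square-root model of concentration-dependent free fraction from ultrafiltration. The regimen was dosed subcutaneously in mice infected intraperitoneally with 10^7.4 CFU, and peritoneal CFU were read after 24 h of therapy.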

[4] = Ratio of fCmax in NMRI mouse at 76 mg/kg administered every 2 hrs to MIC for Staphylococcus aureus E19977; type: functional; summary of the method: as §1
[5] = tested on: Staphylococcus aureus; test: Bacteriostatic activity against Staphylococcus aureus ATCC 25923 infected in human THP-1 cells at compound MIC after 24 hrs; type: functional, organism-based
Summary of the method: (§2)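 Human THP-1 macrophages were infected with opsonized S. aureus at 4 bacteria per macrophage for 45 min. Non-phagocytized bacteria were removed by washing and a brief incubation in PBS with gentamicin 50 mg/liter. Cells were then incubated up to 24 h with DCX over a wide range of extracellular concentrations. The read-out was Δlog CFU per mg cell protein versus time zero (n = 3), with sigmoidal fitting and Cstatic by interpolation.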

[6] = tested on: Staphylococcus aureus; test: Bacteriostatic activity against Staphylococcus aureus ATCC 25923 infected in human THP-1 cells at MIC after 5 hrs; type: functional, organism-based; summary of the method: as §2
[7] = tested on: Staphylococcus aureus; test: Bacteriostatic activity against Staphylococcus aureus E19977 infected in human THP-1 cells at 100 times MIC after 5 hrs; type: functional, organism-based; summary of the method: as §2
[8] = tested on: Staphylococcus aureus; test: Bactericidal activity against Staphylococcus aureus ATCC 25923 infected in human THP-1 cells assessed as log change in bacterial count after 24 hrs; type: functional; summary of the method: as §2

Cc1onc(-c2c(Cl)cccc2Cl)c1C(=O)N[C@@H]1C(=O)N2[C@@H]1SC(C)(C)[C@@H]2C(=O)O [DICLOXACILLIN]
Activity [1]: 85.6% | Ratio [2]: 101.92 | fT>MIC [3]: 45.83% | Ratio [4]: 28.18 | Activity [5]: Active | Activity [6]: Active | Activity [7]: Active | Emax [8]: -1.19 deltalog10CFU/ml
